Results on 13 compounds are retold here after ChEMBL document CHEMBL3868627, “Radical scavenging and antibacterial activity of caffemides against gram positive, gram negative and clinical drug resistance bacteria” (Bioorg Med Chem Lett, 2016).

This test is described as follows: Antioxidant activity assessed as DPPH free radical scavenging activity measured after 30 mins by spectrophotometry. The test is classed as functional. The essentials:
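DPPH radical scavenging in ethanolic solution with a final DPPH concentration of 100 µM. Absorbance read at 517 nm. Percent inhibition = (A control − A test)/A control, where the control is DPPH without sample. The inhibition-versus-concentration plot gives EC50, the concentration giving a 50% drop in absorbance. Mean ± S.D. of three independent trials.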

Turning to `CC(C)(C)c1ccc(O)c(NC(=O)/C=C/c2ccc(O)c(O)c2)c1`, the EC50 was 11.9 µM. Then `O=C(/C=C/c1ccc(O)c(O)c1)Nc1ccccc1`, with 52.6 µM; and `O=C(/C=C/c1ccc(O)c(O)c1)Nc1ccc2ccccc2c1`, with 47.3 µM. The result for `O=C(/C=C/c1ccc(O)c(O)c1)NCCc1c[nH]c2ccccc12` reads 58.8 µM; that for `Nc1ccc(NC(=O)/C=C/c2ccc(O)c(O)c2)cc1`, 36 µM; that for VITAMIN E, 50.9 µM. As for `O=C(/C=C/c1ccc(O)c(O)c1)Nc1ccccc1Sc1ccccc1`, the EC50 was 27 µM. Take `O=C(/C=C/c1ccc(O)c(O)c1)Nc1ccc(F)cc1`: the EC50 turned out to be 24.1 µM.

With `O=C(/C=C/c1ccc(O)c(O)c1)Nc1ccc([N+](=O)[O-])cc1`, the EC50 turned out to be 7.21 µM. Then `CC(=O)c1cccc(NC(=O)/C=C/c2ccc(O)c(O)c2)c1`, with 10.6 µM.

With `O=C(O)/C=C/c1ccc(O)c(O)c1` [CAFFEIC ACID], the EC50 came to 30.9 µM. Consider `Cc1cc([N+](=O)[O-])ccc1NC(=O)/C=C/c1ccc(O)c(O)c1`, for which the EC50 amounted to 13.2 µM. The result for `O=C(/C=C/c1ccc(O)c(O)c1)Nc1cc(Cl)c(O)c(Cl)c1` reads 5.51 µM.
